Sampled rows, rich in hits. Any-hit rate of the full collection: about 1.5%.
MsrA inhibitor – bovine MsrA enzyme inhibitors, primary screen, biochemical, absorbance, HTS; Methionine sulfoxide reductase A (Bos taurus); purified bovine MsrA, absorbance read-out; inhibition, % at 15.5 µM; hit rate 0.75% among 360,000;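 note: 0% = vehicle wells with enzyme and 100% = reference inhibitor wells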
proCasp3 act – activators of human procaspase-3 D3A mutant, primary screen, biochemical, absorbance, PC-3 D3A mutant, single concentration; AID 463141, 2010; hit rate 0.11% among 330,000; activation, % at 8.5 µM; Caspase-3 (Homo sapiens), P42574; recombinant procaspase-3 D3A, Ac-DEVD-pNA absorbance 405 nm;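 active = activation above the mean of all tested compounds plus 3 SD, cut at about 21% in these data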;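 note: 0% = DMSO alone and 100% = DMSO wells spiked with extra 5 µM PC-3 D3A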
Target sequence (P42574 whole entry D9A/D28A/D175A): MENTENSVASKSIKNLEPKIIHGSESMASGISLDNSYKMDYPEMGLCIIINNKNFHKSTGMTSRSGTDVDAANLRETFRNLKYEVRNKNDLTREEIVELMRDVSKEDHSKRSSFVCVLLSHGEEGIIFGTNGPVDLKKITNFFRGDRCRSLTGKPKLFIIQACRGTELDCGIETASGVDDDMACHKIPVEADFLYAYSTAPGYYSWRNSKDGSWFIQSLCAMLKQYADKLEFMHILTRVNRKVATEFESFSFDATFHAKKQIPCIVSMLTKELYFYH
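Assay system: Procaspase-3 D3A mutant, all three cleavage aspartates alanine. Buffer or medium: Zinc-free HEPES saline buffer with Triton X-100. Times: 1 h compound preincubation, 2 h substrate hydrolysis at 25 °C. Measured by: 405 nm absorbance of p-nitroaniline, reads at 0 and 120 min. Read-out basis: percent activation relative to control range. Replicates: singlicate.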
proCasp7 act – procaspase-7 activators, primary screen, counter-screen for procaspase-3 activator project, biochemical, absorbance, HTS, human; AID 463210, 2010; activation, % at 8.5 µM; hit rate 0.093% among 330,000; recombinant procaspase-7, Ac-DEVD-pNA absorbance 405 nm; D23A/D198A/D206A triple mutant, cannot self-cleave; scale: DMSO 0, 5 µM enzyme 100;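 active = percent activation above the screen-wide mean plus 3 SD, cut at about 25% in these data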
Target sequence (P55210 whole entry D23A/D198A/D206A): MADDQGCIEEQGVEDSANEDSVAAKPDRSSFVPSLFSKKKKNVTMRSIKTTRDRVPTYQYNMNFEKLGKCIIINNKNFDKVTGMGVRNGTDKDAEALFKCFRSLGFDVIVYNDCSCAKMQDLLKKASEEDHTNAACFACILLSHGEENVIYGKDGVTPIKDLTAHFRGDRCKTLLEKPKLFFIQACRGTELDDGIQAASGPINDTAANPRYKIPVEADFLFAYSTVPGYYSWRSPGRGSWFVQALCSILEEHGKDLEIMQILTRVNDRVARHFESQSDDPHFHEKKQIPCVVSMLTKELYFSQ
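Assay system: Uncleavable procaspase-7 mutant enzyme / Input: 2 µM procaspase-7 mutant as dispensed / Dosing: single nominal 8.5 µM compound dose, 0.8% DMSO final / Timing: 1 h enzyme–compound preincubation and 2 h substrate reaction, both 25 °C / Detection: p-Nitroaniline absorbance at 405 nm, read at 0 and 120 min / Replication: singlicate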
bovine MsrA act – bovine MsrA enzyme activators, primary screen, biochemical, absorbance, HTS; Methionine sulfoxide reductase A (Bos taurus); purified bovine MsrA, absorbance read-out; activation, % at 10.6 µM; hit rate 0.3% among 360,000; in the data active = activation above about 7.5%;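 note: 0% = vehicle and 100% = reference activator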
TbMetRS inhib – T. brucei MetRS inhibitors, primary screen, biochemical, luminescence | methionyl-tRNA synthetase (Trypanosoma brucei brucei) | inhibition, % at 11.9 µM | hit rate 0.4% among 360,000 | purified T. brucei MetRS, ATP depletion, Kinase-Glo luminescence;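 active = inhibition above a per-plate cutoff of the control wells' mean inhibition plus 3 SD, cut at about 5.5% in these data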;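 note: 0% = DMSO wells median and 100% = median of wells with control inhibitor compound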
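Material: T. brucei methionyl-tRNA synthetase, purified; reagent: substrates ATP, L-methionine and bulk Escherichia coli tRNA; dosing: 11.9 µM single point; timing: 15 min plus 2 h at 25 °C; detection: luminescence of leftover ATP; evaluation: % inhibition; control set: DMSO-only wells as low control; replicates: singlicate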
MsrA conf – bovine MsrA inhibitors, retest, confirmation, biochemical, absorbance, HTS | shares compounds with MsrA inhibitor | purified bovine MsrA, absorbance read-out | inhibition, % at 15.5 µM | hit rate 41% among 2,300 | AID 651822, 2012;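 note: coupled to thioredoxin reductase with NADPH and selenocystamine and DMSO as substrate; 0% = vehicle only and 100% = full effect of reference inhibitor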
Starred values were filed as active, the others as inactive; . = no result shown. Cut-off read from the data, not from the text of the source, unless noted: active = inhibition above about 4.5%; inactive = the rest.

SMILES	MsrA inhibitor	proCasp3 act	proCasp7 act	bovine MsrA act	TbMetRS inhib	MsrA conf
C=CCNC(=S)N(C)[C@H]1C[C@H]2c3[nH]c4c(-c5ccccc5)cccc4c3CCN2C(=O)[C@H]1[C@H](C)O	1	.	.	.	.	.
CC12CCC3c4ccc(OCCCO)c([N+](=O)[O-])c4CCC3C1CCC2=O (centres undefined)	2	.	.	.	.	.
O=C(NCc1cccc(C(F)(F)F)c1)c1[nH]c(C(F)(F)F)nc1-c1ccccc1	.	.	.	-11	-1	.
COCc1[nH]nc2c1C(c1cccc(C(F)(F)F)c1)NC2=O (centres undefined)	1	.	.	.	.	.
CC(=O)NCc1ccc(S(=O)(=O)N/N=C/c2ccc(N(C)C)cc2)cc1	5.6*	-3	5	-4	0	3
O=c1oc2ccccc2c2c1ccc1ccccc12	6.2*	9	-7	-2	0	5.0*
Cc1cc(C)c2c3c(sc2n1)C(c1cccc(F)c1)C(C#N)=C(N)O3 (centres undefined)	10*	-21	-9	-3	0	4
O=C1OCCN1C(=O)[C@H]1[C@H](c2ccc(F)cc2)C(c2cccc(Cl)c2)=NN1c1ccccc1	3	7	2	-1	1	.
COc1ccc(-c2cc(C(=O)N3CCC3)c3ccccc3n2)cc1OC	5.4*	12	2	-4	0	3
COc1ccc(/C=N/NC(=O)c2ccc(COc3cccc4cccnc34)cc2)cc1OC	4.9*	-2	8	-3	0	2
Nc1nc2ccc(Cl)cc2cc1C(=O)NCCCN1CCOCC1	-1	.	.	.	0	.
O=C(CCNC(=O)c1ccc(Br)cc1)Nc1cccc(S(=O)(=O)N2CCCC2)c1	2	1	0	-1	1	.
COc1ccc(NC(=O)NNC(=O)CCC(=O)Nc2ccccc2Cl)cc1	1	12	11	-2	0	.
CCC(=O)/C=C1\Sc2ccc(OC)cc2N1CC	5.7*	-5	-11	-7	-1	4
O=C(O)[C@H](Cc1ccccc1)Nc1ccc([N+](=O)[O-])cn1	4.8*	-22	-30	-3	-1	3
O=c1[nH]c2ccccc2nc1-c1nnnn1Cc1ccccc1	1	.	.	-3	-1	.
CC(=O)Nc1ccc(/C=N/OCC(=O)Nc2ccc(C)cc2)cc1	2	5	-2	-3	0	.
Cc1ccc(/C(CSc2nccn2-c2ncc(C(F)(F)F)cc2Cl)=N\O)cc1	8.6*	-2	-3	1	0	0
COCC#Cc1ccc2c(c1)O[C@H](CN(C)C(=O)c1ccccc1)[C@@H](C)CN([C@H](C)CO)S2(=O)=O	1	.	.	.	.	.
Cc1occc1-c1nnc(-c2cc([N+](=O)[O-])cc([N+](=O)[O-])c2)o1	7.7*	2	9	-3	-1	1
COc1cc(/C=N/NC(=O)c2c(C)nnn2-c2nonc2N)ccc1O	5.0*	3	-8	-11	-1	4
O=C(O)c1cccc(Cn2c(Cl)c(/C=N/NC(=O)c3ccccc3)sc2=O)c1	5.7*	1	-16	-4	0	5.1*
O=[N+]([O-])c1ccc(Sc2ccccn2)nc1	4	-1	6	-4	-1	.
Oc1ccc(/C=N/Nc2ncnc3nc[nH]c23)cc1	6.9*	-7	0	-6	0	5.6*
CN(C)/C=N/c1ncc(C(=O)c2ccc(-c3ccccc3)cc2)s1	1	8	-5	-4	0	.
SMILES	MsrA inhibitor	proCasp3 act	proCasp7 act	bovine MsrA act	TbMetRS inhib	MsrA conf
CCN(CC)c1ccc(/C=N/NC(=O)CNC(=O)/C=C/c2ccco2)cc1	6.3*	9	-1	-12	0	8.0*
COc1ccc(Nc2ccnc3ccccc23)cc1	1	-8	-2	-14	-1	.
O=Cc1cnc(N2CCN(Cc3ccccc3)CC2)s1	4	-1	9	-3	0	.
COc1ccc(OCC2CN(C3CCCC3)S(=O)(=O)CCO2)cc1 (centres undefined)	-1	.	.	.	.	.
CC(=O)Nc1ccc(C=NNC(=O)c2ccc(NS(=O)(=O)c3cccs3)cc2)cc1	4.8*	6	-7	-4	0	7.1*
CCCCCOC(=O)C(C)c1c(C)[nH]c(=S)[nH]c1=O (centres undefined)	13*	3	5	-1	-1	8.8*
CC(C)(C)NC(=O)NC(=O)C[n+]1ccc(Cc2ccc([N+](=O)[O-])cc2)cc1	12*	1	-5	3	-1	1
Nc1nc(N)c2sc3nc(C(F)(F)F)cc(C(F)(F)F)c3c2n1	7.5*	-9	-3	-3	-1	1
CCCCc1c(-c2ccccc2OC)ncn1C(C)c1ccc(Cl)cc1 (centres undefined)	0	.	.	.	.	.
O=C(O)COc1ccccc1/C=N/NC(=O)c1cc(-c2ccc(Cl)cc2)nc2ccccc12	5.0*	4	7	-6	0	4
CCc1nc(Nc2ccncc2)c2oc3ccccc3c2n1	4.7*	0	-6	-4	0	4
O=C(N/C(=C/c1cccs1)c1nc2ccccc2[nH]1)c1ccccc1	5.1*	-14	-23	-4	1	6.0*
CCOC(=O)CN1C(=O)[C@]2(OCCC=C[C@H]2C)c2c(Br)cccc21	0	.	.	.	.	.
COc1ccccc1CCn1cnc(-c2ccc(Cl)cc2)c1CC(C)C	1	.	.	.	.	.
Cn1c(=O)n(C)c2cc(/C=N/NC(N)=S)ccc21	5.5*	-4	3	-8	-1	4.8*
CCCc1cc(=O)[nH]c(SCC(=O)Nc2nc(-c3ccccc3)cs2)n1	2	2	8	-4	0	.
CCOc1ccc(NC(=O)CN(C)c2nnnn2-c2ccccc2)cc1OCC	1	0	17	-1	0	.
COC(=O)Cn1cc(C(=O)c2ccco2)c2ccccc21	4	-2	11	-4	0	.
CN(NC(=O)C(=O)NCc1ccco1)C(=O)NC1CCCCC1	-1	.	.	.	.	.
CSc1ccc(/C=C/C(=O)OCC(=O)NC2CC2)cc1	5.0*	-2	-1	-4	0	3
O=C(Nc1ccc2nc(-c3cccs3)[nH]c2c1)c1ccco1	4.7*	4	-2	-5	0	3

Screening data (PubChem BioAssay)
